In ChEMBL document CHEMBL5241123, “Homopurine guanine-rich sequences in complex with N-methyl mesoporphyrin IX form parallel G-quadruplex dimers and display a unique symmetry tetrad” (Bioorg Med Chem, 2023):
Calls of active or inactive are those of the source. No cut-off for these calls is given here.

Experiments:
Format in all cases: nucleic-acid assay
Quadruplex DNA [1] = experiment: Binding affinity to G-quadruplex homo-purine guanine-rich GA1 (GAGGGAGGGAGGGAAAAGGGGA) DNA (unknown origin) at DNA:compound concentration ratio of 1:1 in 5K buffer by fluorescence titration based analysis
Procedure, shortened: (§1)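 Fluorescence titration at 20 °C in 5K buffer: ~1.0 μM NMM titrated with 140-270 μM annealed DNA to a final [DNA]/[NMM] of at least eight. Excitation 395-398 nm (UV-Vis isosbestic points), emission 560-720 nm. Single-component SVD, fit to 1:1, 1:2 and 2:1 models. Ka is the average of at least three trials.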

Quadruplex DNA [2] = experiment: Binding affinity to G-quadruplex homo-purine guanine-rich GA1 (GAGGGAGGGAGGGAAAAGGGGA) DNA (unknown origin) assessed as hypochromicity at 3.3 uM in 5K buffer by UV-Vis titration based analysis
Procedure, shortened: (§2)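 NMM (~3-4 μM, absorbance ~0.5, 1 cm cuvette) in 5K buffer (10 mM LiCaco pH 7.2, 95 mM LiCl, 5 mM KCl), titrated with DNA annealed in 5K buffer (170-470 μM, final [DNA]/[NMM] at least five), 2 min equilibration per addition, spectra 350-480 nm at 20 °C. SVD analysis, fit with NMM concentration fixed. Ka is the average of at least three trials.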

Quadruplex DNA [3] = experiment: Binding affinity to G-quadruplex homo-purine guanine-rich GA1 (GAGGGAGGGAGGGAAAAGGGGA) DNA (unknown origin) at DNA:compound concentration ratio of 1:2 in 5K buffer by fluorescence titration based analysis; procedure, shortened: as §1
Quadruplex DNA [4] = experiment: Stabilization and preservation of G-quadruplex homo-purine guanine-rich GA1 (GAGGGAGGGAGGGAAAAGGGGA) DNA (unknown origin) parallel structure conformation assessed as increase in melting temperature at 2 equivalents in 100K buffer by UV-Visible melting analysis; details: dose 2.0 equiv
Procedure, shortened: (§3)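 ~4 μM DNA with or without 2 eq. NMM in 100K buffer (10 mM LiCaco pH 7.2, 100 mM KCl), annealed then cooled slowly. UV-Vis melting 20-90 °C, 0.5 or 0.2 °C/min, signal at 295 nm corrected at 335 nm. Tm and ΔH from a two-state fit (hysteresis under 3 °C).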

Quadruplex DNA [5] = experiment: Binding affinity to G-quadruplex homo-purine guanine-rich GA3 (AGGGAAAAGGGGAGGGAAAAGGGGA) DNA (unknown origin) at DNA:compound concentration ratio of 1:2 in 5K buffer by UV-Vis titration based analysis; procedure, shortened: as §2
Quadruplex DNA [6] = experiment: Stabilization and preservation of G-quadruplex homo-purine guanine-rich GA3 (AGGGAAAAGGGGAGGGAAAAGGGGA) DNA (unknown origin) parallel structure conformation at 2 equivalents in 100K buffer by native PAGE analysis; details: dose 2.0 equiv
Procedure, shortened: (§4)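 Native 15% polyacrylamide gel in 1×TBE plus 10 mM KCl. Samples of ~50 μM DNA, alone or with 2 eq. NMM, in 100K buffer. Run 150 min at 150 V at room temperature after pre-running, with a dT15-dT57 ladder. Stains-All visualization.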

Quadruplex DNA [7] = experiment: Stabilization and preservation of G-quadruplex homo-purine guanine-rich GA3 (AGGGAAAAGGGGAGGGAAAAGGGGA) DNA (unknown origin) parallel structure conformation at 2 equivalents in 100K buffer by circular dichroism scan analysis; details: dose 2.0 equiv
Procedure, shortened: (§5)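 CD scans at 20 °C of ~4 μM annealed DNA, alone or with 2 eq. NMM, in 100K buffer. Range 220-330 nm, 1 cm cuvette, 2 nm bandwidth, five scans averaged.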

Quadruplex DNA [8] = experiment: Binding affinity to G-quadruplex homo-purine guanine-rich GA1 (GAGGGAGGGAGGGAAAAGGGGA) DNA (unknown origin) at DNA:compound concentration ratio of 1:2 in 5K buffer by UV-Vis titration based analysis; procedure, shortened: as §2
Quadruplex DNA [9] = experiment: Binding affinity to G-quadruplex homo-purine guanine-rich GA2 (GAGGGAGGGAAAAGGGGAGGGA) DNA (unknown origin) at DNA:compound concentration ratio of 1:1 in 5K buffer by fluorescence titration based analysis; procedure, shortened: as §1
Quadruplex DNA [10] = experiment: Binding affinity to G-quadruplex homo-purine guanine-rich GA2 (GAGGGAGGGAAAAGGGGAGGGA) DNA (unknown origin) assessed as hypochromicity at 3.3 uM in 5K buffer by circular dichroism scan analysis
Quadruplex DNA [11] = experiment: Binding affinity to G-quadruplex homo-purine guanine-rich GA2 (GAGGGAGGGAAAAGGGGAGGGA) DNA (unknown origin) at DNA:compound concentration ratio of 2:1 in 5K buffer by fluorescence titration based analysis; procedure, shortened: as §1
Quadruplex DNA [12] = experiment: Binding affinity to G-quadruplex homo-purine guanine-rich GA3 (AGGGAAAAGGGGAGGGAAAAGGGGA) DNA (unknown origin) at DNA:compound concentration ratio of 1:1 in 5K buffer by fluorescence titration based analysis; procedure, shortened: as §1
Quadruplex DNA [13] = experiment: Binding affinity to G-quadruplex homo-purine guanine-rich GA3 (AGGGAAAAGGGGAGGGAAAAGGGGA) DNA (unknown origin) at DNA:compound concentration ratio of 2:1 in 5K buffer by UV-Vis titration based analysis; procedure, shortened: as §2
Quadruplex DNA [14] = experiment: Binding affinity to G-quadruplex homo-purine guanine-rich GA3 (AGGGAAAAGGGGAGGGAAAAGGGGA) DNA (unknown origin) at DNA:compound concentration ratio of 1:2 in 5K buffer by fluorescence titration based analysis; procedure, shortened: as §1
Quadruplex DNA [15] = experiment: Stabilization and preservation of G-quadruplex homo-purine guanine-rich GA2 (GAGGGAGGGAAAAGGGGAGGGA) DNA (unknown origin) parallel structure conformation at 2 equivalents in 100K buffer by circular dichroism scan analysis; details: dose 2.0 equiv; procedure, shortened: as §5
Quadruplex DNA [16] = experiment: Binding affinity to G-quadruplex homo-purine guanine-rich GA2 (GAGGGAGGGAAAAGGGGAGGGA) DNA (unknown origin) at DNA:compound concentration ratio of 1:2 in 5K buffer by fluorescence titration based analysis; procedure, shortened: as §1
Quadruplex DNA [17] = experiment: Binding affinity to G-quadruplex homo-purine guanine-rich GA3 (AGGGAAAAGGGGAGGGAAAAGGGGA) DNA (unknown origin) assessed as hypochromicity at 3.3 uM in 5K buffer by circular dichroism scan analysis
Quadruplex DNA [18] = experiment: Stabilization and preservation of G-quadruplex homo-purine guanine-rich GA3 (AGGGAAAAGGGGAGGGAAAAGGGGA) DNA (unknown origin) parallel structure conformation assessed as increase in melting temperature at 2 equivalents in 100K buffer by UV-Visible melting analysis; details: dose 2.0 equiv; procedure, shortened: as §3
Quadruplex DNA [19] = experiment: Binding affinity to G-quadruplex homo-purine guanine-rich GA3 (AGGGAAAAGGGGAGGGAAAAGGGGA) DNA (unknown origin) at DNA:compound concentration ratio of 2:1 in 5K buffer by fluorescence titration based analysis; procedure, shortened: as §1
Quadruplex DNA [20] = experiment: Stabilization and preservation of G-quadruplex homo-purine guanine-rich GA2 (GAGGGAGGGAAAAGGGGAGGGA) DNA (unknown origin) parallel structure conformation assessed as elimination of higher order species at 2 equivalents in 100K buffer by native PAGE analysis; details: dose 2.0 equiv; procedure, shortened: as §4
Quadruplex DNA [21] = experiment: Binding affinity to G-quadruplex homo-purine guanine-rich GA1 (GAGGGAGGGAGGGAAAAGGGGA) DNA (unknown origin) at DNA:compound concentration ratio of 2:1 in 5K buffer by UV-Vis titration based analysis; procedure, shortened: as §2
Quadruplex DNA [22] = experiment: Stabilization and preservation of G-quadruplex homo-purine guanine-rich GA2 (GAGGGAGGGAAAAGGGGAGGGA) DNA (unknown origin) parallel structure conformation assessed as increase in melting temperature at 2 equivalents in 100K buffer by UV-Visible melting analysis; details: dose 2.0 equiv; procedure, shortened: as §3
Quadruplex DNA [23] = experiment: Stabilization and preservation of G-quadruplex homo-purine guanine-rich GA3 (AGGGAAAAGGGGAGGGAAAAGGGGA) DNA (unknown origin) parallel structure conformation assessed as increase in enthalpy change associated with melting transition at 2 equivalents in 100K buffer by UV-Visible melting analysis; details: dose 2.0 equiv; procedure, shortened: as §3
Quadruplex DNA [24] = experiment: Stabilization and preservation of G-quadruplex homo-purine guanine-rich GA1 (GAGGGAGGGAGGGAAAAGGGGA) DNA (unknown origin) parallel structure conformation assessed as increase in enthalpy change associated with melting transition at 2 equivalents in 100K buffer by UV-Visible melting analysis; details: dose 2.0 equiv; procedure, shortened: as §3
Quadruplex DNA [25] = experiment: Binding affinity to G-quadruplex homo-purine guanine-rich GA2 (GAGGGAGGGAAAAGGGGAGGGA) DNA (unknown origin) assessed as red shift at 3.3 uM in 5K buffer by circular dichroism scan analysis
Quadruplex DNA [26] = experiment: Binding affinity to G-quadruplex homo-purine guanine-rich GA3 (AGGGAAAAGGGGAGGGAAAAGGGGA) DNA (unknown origin) at DNA:compound concentration ratio of 1:1 in 5K buffer by UV-Vis titration based analysis; procedure, shortened: as §2
Quadruplex DNA [27] = experiment: Binding affinity to G-quadruplex homo-purine guanine-rich GA1 (GAGGGAGGGAGGGAAAAGGGGA) DNA (unknown origin) at DNA:compound concentration ratio of 2:1 in 5K buffer by fluorescence titration based analysis; procedure, shortened: as §1
Quadruplex DNA [28] = experiment: Binding affinity to G-quadruplex homo-purine guanine-rich GA2 (GAGGGAGGGAAAAGGGGAGGGA) DNA (unknown origin) at DNA:compound concentration ratio of 1:1 in 5K buffer by UV-Vis titration based analysis; procedure, shortened: as §2
Quadruplex DNA [29] = experiment: Binding affinity to G-quadruplex homo-purine guanine-rich GA1 (GAGGGAGGGAGGGAAAAGGGGA) DNA (unknown origin) at DNA:compound concentration ratio of 1:1 in 5K buffer by UV-Vis titration based analysis; procedure, shortened: as §2
Quadruplex DNA [30] = experiment: Binding affinity to G-quadruplex homo-purine guanine-rich GA1 (GAGGGAGGGAGGGAAAAGGGGA) DNA (unknown origin) assessed as red shift at 3.3 uM in 5K buffer by UV-Vis titration based analysis; procedure, shortened: as §2
Quadruplex DNA [31] = experiment: Binding affinity to G-quadruplex homo-purine guanine-rich GA3 (AGGGAAAAGGGGAGGGAAAAGGGGA) DNA (unknown origin) assessed as red shift at 3.3 uM in 5K buffer by circular dichroism scan analysis
Quadruplex DNA [32] = experiment: Stabilization and preservation of G-quadruplex homo-purine guanine-rich GA1 (GAGGGAGGGAGGGAAAAGGGGA) DNA (unknown origin) parallel structure conformation at 2 equivalents in 100K buffer by circular dichroism scan analysis; details: dose 2.0 equiv; procedure, shortened: as §5
Quadruplex DNA [33] = experiment: Stabilization and preservation of G-quadruplex homo-purine guanine-rich GA1 (GAGGGAGGGAGGGAAAAGGGGA) DNA (unknown origin) parallel structure conformation assessed as increased homogeneity at 2 equivalents in 100K buffer by native PAGE analysis; details: dose 2.0 equiv; procedure, shortened: as §4
Quadruplex DNA [34] = experiment: Stabilization and preservation of G-quadruplex homo-purine guanine-rich GA2 (GAGGGAGGGAAAAGGGGAGGGA) DNA (unknown origin) parallel structure conformation assessed as increase in enthalpy change associated with melting transition at 2 equivalents in 100K buffer by UV-Visible melting analysis; details: dose 2.0 equiv; procedure, shortened: as §3

In the case of `CCC1=C(C)c2cc3c(C)c(CCC(=O)O)c(cc4nc(cc5[nH]c(cc1n2)c(C)c5CC)C(C)=C4CCC(=O)O)n3C`, the Ka (Quadruplex DNA [1]) is reported as 0.4 µM⁻¹, the Activity (Quadruplex DNA [2]) is reported as 21% and the Ka (Quadruplex DNA [3]) is reported as 0.18 µM⁻¹. For the same molecule, the ΔTm (Quadruplex DNA [4]) was 14.6 °C, the Ka (Quadruplex DNA [5]) was 0.1 µM⁻¹ and the Activity (Quadruplex DNA [6]) was “Active”. For the same molecule, the Activity (Quadruplex DNA [7]) was “Active”, the Ka (Quadruplex DNA [8]) was 0.07 µM⁻¹ and the Ka (Quadruplex DNA [9]) was 1 µM⁻¹. It also gave an Activity (Quadruplex DNA [10]) of 19%, a Ka (Quadruplex DNA [11]) of 3.7 µM⁻¹ and a Ka (Quadruplex DNA [12]) of 0.4 µM⁻¹. The Ka (Quadruplex DNA [13]) was 0.96 µM⁻¹, the Ka (Quadruplex DNA [14]) was 0.2 µM⁻¹ and the Activity (Quadruplex DNA [15]) was “Active”. For the same molecule, the Ka (Quadruplex DNA [16]) was 0.36 µM⁻¹, the Activity (Quadruplex DNA [17]) was 28% and the ΔTm (Quadruplex DNA [18]) was 7 °C. The Ka (Quadruplex DNA [19]) was 1.1 µM⁻¹, the Activity (Quadruplex DNA [20]) was “Active” and the Ka (Quadruplex DNA [21]) was 0.8 µM⁻¹. The ΔTm (Quadruplex DNA [22]) was 13.1 °C, the deltaH (Quadruplex DNA [23]) was 14 kJ/mol and the deltaH (Quadruplex DNA [24]) was 81 kJ/mol. For the same molecule, the Activity (Quadruplex DNA [25]) was 21.3 nm, the Ka (Quadruplex DNA [26]) was 0.24 µM⁻¹ and the Ka (Quadruplex DNA [27]) was 1.1 µM⁻¹. The Ka (Quadruplex DNA [28]) was 1.4 µM⁻¹, the Ka (Quadruplex DNA [29]) was 0.19 µM⁻¹ and the Activity (Quadruplex DNA [30]) was 21 nm. For the same molecule, the Activity (Quadruplex DNA [31]) was 21.4 nm, the Activity (Quadruplex DNA [32]) was “Active” and the Activity (Quadruplex DNA [33]) was “Active”. The deltaH (Quadruplex DNA [34]) was 63 kJ/mol.
